Data reported in PMC10500653 (ACS Omega, 2023).
Read-outs that look alike come from different tables or passages of the source.

Legend:
[1] = system: HuCCA-1 cholangiocarcinoma cell line; experiment: Cytotoxicity assay; assay type: cell-based; conditions: Homo sapiens, HuCC-A1, 48 h, read-out: Cytotoxic activity IC50, HuCCA-1
Method in brief: (§1)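 Cells were pre-plated in medium, then an equal volume of medium holding serial dilutions of the test compound was added to reach the final concentrations. Controls were DMSO (negative) and etoposide and/or doxorubicin (positive). Plates were incubated a further 48 h and surviving cells were counted by MTT. IC50 is the concentration giving 50% growth inhibition relative to the DMSO control.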

[2] = system: HepG2 hepatocellular carcinoma cell line; experiment: Cytotoxicity assay; assay type: cell-based, human; conditions: for IC50: Homo sapiens, HepG2, 48 h; for Cytotoxic activity IC50, HepG2: 48 h, MTT
Method in brief: as §1

[3] = system: A549 lung carcinoma cell line; experiment: Cytotoxicity assay; assay type: cell-based, human; conditions: for IC50: Homo sapiens, A549, 48 h
Method in brief: as §1

[4] = system: MOLT-3 lymphoblastic leukemia cell line; experiment: Cytotoxicity assay; assay type: cell-based; conditions: Homo sapiens, MOLT-3, 48 h, read-out: Cytotoxic activity IC50, MOLT-3
Method in brief: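 MOLT-3 cells received an equal volume of additional medium with serial dilutions of the test compound to reach the final concentrations. DMSO served as the negative control and etoposide and/or doxorubicin as the positive control. After a further 48 h incubation, surviving cells were counted by XTT. IC50 is the concentration inhibiting growth by 50% versus the DMSO control.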

[5] = system: T47D hormone-dependent breast cancer; experiment: Cytotoxicity assay; assay type: cell-based; conditions: Homo sapiens, 48 h, read-out: Cytotoxic activity IC50, T47D
Method in brief: as §1

[6] = system: MDA-MB-231 hormone-independent breast cancer; experiment: Cytotoxicity assay; assay type: cell-based; conditions: Homo sapiens, MDA-MB-231, 48 h, read-out: Cytotoxic activity IC50, MDA-MB-231
Method in brief: as §1

[7] = Cytotoxicity assay; assay type: cell-based; conditions: human, MRC-5 normal embryonic lung cells
Method in brief: as §1

[8] = target: FGFR1 tyrosine kinase (Homo sapiens, UniProt P11362); experiment: ADP-Glo kinase assay, FGFR1; assay type: biochemical; conditions: for inhibition at 1 µM: read-out: % inhibition of FGFR1
[9] = read-out: Cytotoxic activity IC50, HepG2
[10] = read-out: Cytotoxic activity IC50, A549
[11] = read-out: Cytotoxic activity, HepG2 (class NC)

Sequence of FGFR1 tyrosine kinase (P11362 22-822): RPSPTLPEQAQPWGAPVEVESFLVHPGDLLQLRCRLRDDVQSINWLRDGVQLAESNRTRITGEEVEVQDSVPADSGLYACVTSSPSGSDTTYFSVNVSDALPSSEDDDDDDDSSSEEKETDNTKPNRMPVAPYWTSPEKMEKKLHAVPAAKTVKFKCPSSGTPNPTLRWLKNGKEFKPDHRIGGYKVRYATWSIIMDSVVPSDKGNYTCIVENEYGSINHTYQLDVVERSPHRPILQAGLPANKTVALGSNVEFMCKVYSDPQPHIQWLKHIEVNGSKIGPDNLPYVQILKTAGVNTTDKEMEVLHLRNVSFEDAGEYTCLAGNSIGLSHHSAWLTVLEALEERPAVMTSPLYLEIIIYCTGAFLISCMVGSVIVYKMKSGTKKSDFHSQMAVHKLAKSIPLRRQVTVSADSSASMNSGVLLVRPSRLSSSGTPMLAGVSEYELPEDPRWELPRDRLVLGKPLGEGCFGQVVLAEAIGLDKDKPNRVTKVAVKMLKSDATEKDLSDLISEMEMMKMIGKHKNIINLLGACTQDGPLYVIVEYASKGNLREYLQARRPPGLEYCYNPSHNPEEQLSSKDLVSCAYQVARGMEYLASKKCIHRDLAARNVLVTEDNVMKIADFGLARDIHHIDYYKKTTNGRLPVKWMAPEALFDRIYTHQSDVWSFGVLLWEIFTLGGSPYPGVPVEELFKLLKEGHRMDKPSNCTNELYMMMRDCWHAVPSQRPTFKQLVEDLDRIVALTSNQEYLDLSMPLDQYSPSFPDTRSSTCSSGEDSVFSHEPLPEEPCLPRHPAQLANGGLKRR

SMILES: COc1cccc(/C=C/C(=O)c2cccc(NC3=C(Cl)C(=O)c4ccccc4C3=O)c2)c1OC [Compound 1, (E)-2-Chloro-3-((3-(3-(2,3-dimethoxyphenyl)acryloyl)phenyl)amino)naphthalene-1,4-dione]
- IC50 [1]: 1160 ± 400 nM
- IC50 [2, 9]: 5130 ± 150 nM
- IC50 [3, 10]: 6120 ± 1560 nM
- IC50 [4]: 1240 ± 30 nM
- IC50 [5]: 1810 ± 40 nM
- IC50 [6]: 1080 ± 120 nM
- IC50 at 48 h [7]: 4960 ± 140 nM
- IC50 [8]: 0.91 ± 0.08 nM
- inhibition at 1 µM [8]: > 70%

SMILES: COc1ccc(/C=C/C(=O)c2cccc(NC3=C(Cl)C(=O)c4ccccc4C3=O)c2)c(OC)c1OC [Compound 2, (E)-2-Chloro-3-((3-(3-(2,3,4-trimethoxyphenyl)acryloyl)phenyl)amino)naphthalene-1,4-dione]
- IC50 [1]: 8870 ± 1030 nM
- IC50 [2, 9]: 16300 ± 440 nM
- IC50 [3, 10]: 33500 ± 170 nM
- IC50 [4]: 1810 ± 50 nM
- IC50 [5]: 2320 ± 80 nM
- IC50 [6]: 1790 ± 120 nM
- IC50 at 48 h [7]: 2600 ± 40 nM
- IC50 [8]: 1.5 ± 0.28 nM
- inhibition at 1 µM [8]: > 70%

SMILES: COc1cc(/C=C/C(=O)c2cccc(NC3=C(Cl)C(=O)c4ccccc4C3=O)c2)cc(OC)c1OC [Compound 3, (E)-2-Chloro-3-((3-(3-(3,4,5-trimethoxyphenyl)acryloyl)phenyl)amino)naphthalene-1,4-dione]
- IC50 [1]: 4720 ± 480 nM
- IC50 [2, 9]: 16900 ± 740 nM
- IC50 [3, 10]: 51600 ± 10300 nM
- IC50 [4]: 990 ± 120 nM
- IC50 [5]: 1150 ± 80 nM
- IC50 [6]: 1050 ± 40 nM
- IC50 at 48 h [7]: 2520 ± 260 nM

SMILES: COc1cc(/C=C/C(=O)c2cccc(NC3=C(Cl)C(=O)c4ccccc4C3=O)c2)cc(OC)c1O [Compound 4, (E)-2-Chloro-3-((3-(3-(4-hydroxy-3,5-dimethoxyphenyl)acryloyl)phenyl)amino)naphthalene-1,4-dione]
- IC50 [1]: 7060 ± 1360 nM
- IC50 [2, 9]: 12800 ± 420 nM
- IC50 [3, 10]: 25000 ± 4220 nM
- IC50 [4]: 1100 ± 140 nM
- IC50 [5]: 2120 ± 110 nM
- IC50 [6]: 1430 ± 110 nM
- IC50 at 48 h [7]: 2900 ± 480 nM
- IC50 [8]: 0.96 ± 0.05 nM
- inhibition at 1 µM [8]: > 70%

SMILES: O=C(/C=C/c1ccc(O)cc1)c1cccc(NC2=C(Cl)C(=O)c3ccccc3C2=O)c1 [Compound 5, (E)-2-Chloro-3-((3-(3-(4-hydroxyphenyl)acryloyl)phenyl)amino)naphthalene-1,4-dione]
- IC50 [1]: 5650 ± 80 nM
- IC50 [2, 9]: 13070 ± 120 nM
- IC50 [3, 10]: 31900 ± 3710 nM
- IC50 [4]: 2190 ± 260 nM
- IC50 [5]: 5750 nM
- IC50 [6]: 3330 ± 80 nM
- IC50 at 48 h [7]: 11000 ± 990 nM
- IC50 [8]: 0.33 ± 0.01 nM
- inhibition at 1 µM [8]: > 70%

SMILES: COc1cccc(/C=C/C(=O)c2ccc(NC3=C(Cl)C(=O)c4ccccc4C3=O)cc2)c1 [Compound 6, (E)-2-Chloro-3-((4-(3-(3-methoxyphenyl)acryloyl)phenyl)amino)naphthalene-1,4-dione]
- IC50 [1]: 11100 ± 370 nM
- IC50 [2, 9]: 6880 ± 2720 nM
- IC50 [3, 10]: 13500 ± 1490 nM
- IC50 [4]: 1780 ± 60 nM
- IC50 [5]: 2100 ± 120 nM
- IC50 [6]: 1310 ± 30 nM
- IC50 at 48 h [7]: 2690 ± 150 nM

SMILES: COc1ccc(/C=C/C(=O)c2ccc(NC3=C(Cl)C(=O)c4ccccc4C3=O)cc2)cc1OC [Compound 7, (E)-2-Chloro-3-((4-(3-(3,4-dimethoxyphenyl)acryloyl)phenyl)amino)naphthalene-1,4-dione]
- IC50 [1]: 7320 ± 370 nM
- Cytotoxic activity IC50, HepG2 [2]: inactive
- IC50 [2, 11]: > 50 µg/mL
- IC50 [3, 10]: 62060 ± 140 nM
- IC50 [4]: 1270 ± 120 nM
- IC50 [5]: 1860 ± 60 nM
- IC50 [6]: 1160 ± 30 nM
- IC50 at 48 h [7]: 2930 ± 160 nM
- IC50 [8]: 0.85 ± 0.08 nM
- inhibition at 1 µM [8]: > 70%

SMILES: COc1cc(/C=C/C(=O)c2ccc(NC3=C(Cl)C(=O)c4ccccc4C3=O)cc2)cc(OC)c1OC [Compound 8, (E)-2-Chloro-3-((4-(3-(3,4,5-trimethoxyphenyl)acryloyl)phenyl)amino)naphthalene-1,4-dione]
- IC50 [1]: 4720 ± 330 nM
- IC50 [2, 9]: 10870 ± 10 nM
- IC50 [3, 10]: 25800 ± 3550 nM
- IC50 [4]: 810 ± 20 nM
- IC50 [5]: 1610 ± 70 nM
- IC50 [6]: 1090 ± 20 nM
- IC50 at 48 h [7]: 2920 ± 360 nM
- IC50 [8]: 1.69 ± 0.71 nM

SMILES: COc1ccc(/C=C/C(=O)c2ccc(NC3=C(Cl)C(=O)c4ccccc4C3=O)cc2)cc1O [Compound 9, (E)-2-Chloro-3-((4-(3-(3-hydroxy-4-methoxyphenyl)acryloyl)phenyl)amino)naphthalene-1,4-dione]
- IC50 [1]: 6850 ± 1200 nM
- Cytotoxic activity IC50, HepG2 [2]: inactive
- IC50 [2, 11]: > 50 µg/mL
- Cytotoxic activity IC50, A549 ([3]; A549, 48 h, MTT): inactive
- IC50 ([3]; read-out: Cytotoxic activity, A549 (class NC)): > 50 µg/mL
- IC50 [4]: 830 ± 10 nM
- IC50 [5]: 24000 ± 1610 nM
- IC50 [6]: 6810 ± 520 nM
- IC50 at 48 h [7]: 14940 ± 90 nM
- IC50 [8]: 0.5 ± 0.04 nM

SMILES: O=C(/C=C/c1ccc(O)cc1)c1ccc(NC2=C(Cl)C(=O)c3ccccc3C2=O)cc1 [Compound 10, (E)-2-Chloro-3-((4-(3-(4-hydroxyphenyl)acryloyl)phenyl)amino)naphthalene-1,4-dione]
- IC50 [1]: 7700 ± 2850 nM
- IC50 [2, 9]: 57500 ± 1280 nM
- IC50 [3, 10]: 44200 ± 4060 nM
- IC50 [4]: 2350 ± 390 nM
- IC50 [5]: 3210 ± 60 nM
- IC50 [6]: 1370 ± 70 nM
- IC50 at 48 h [7]: 8310 ± 3300 nM
- IC50 [8]: 3.13 ± 0.67 nM
- inhibition at 1 µM [8]: > 70%

SMILES: COc1cccc2c1C(=O)c1c(O)c3c(c(O)c1C2=O)C[C@@](O)(C(=O)CO)C[C@@H]3O[C@H]1C[C@H](N)[C@H](O)[C@H](C)O1 [doxorubicin, reference compound]
- IC50 [1]: 420 ± 20 nM
- IC50 [2, 9]: 570 ± 50 nM
- IC50 [3, 10]: 370 ± 20 nM
- IC50 [5]: 840 ± 10 nM
- IC50 [6]: 1840 ± 130 nM
- IC50 at 48 h [7]: 2790 ± 110 nM

SMILES: COc1cc([C@@H]2c3cc4c(cc3[C@@H](O[C@@H]3O[C@@H]5CO[C@@H](C)O[C@H]5[C@H](O)[C@H]3O)[C@H]3COC(=O)[C@H]23)OCO4)cc(OC)c1O [etoposide, reference compound]
- IC50 [2, 9]: 33980 ± 10 nM
- IC50 [4]: 41 ± 3 nM
